Source: PubChem BioAssay
This is one part of a sample in which hits are shown more often than they occur.
ABCB1 inh = blocks JC-1 efflux by human ABCB1 transporter; CCRF-Adr cells, flow cytometry; inhibition, % at 6.6 µM; P08183; 0.067% of 190,000 active; AID 1326; in the data active = inhibition above about 40%;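 note: 0% = vehicle and 100% = reference inhibitor; higher value means more JC-1 retained so stronger ABCB1 efflux block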
Avidin fluor = compound fluoresces at 488/530 nm on avidin beads | 0.38% of 220,000 active | fluorescence (KMESF) at 10 µM | compound fluorescence 488/530 nm, flow cytometry; hits give high values | AID 1775; in the data active = fluorescence above about 47
Lmaj promast = reduces viability of Leishmania major promastigotes | AID 1063 | 9% of 200,000 active | inhibition, % at 10 µM | resazurin fluorescence viability;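 note: promastigotes grown with compound for 44 hours at 28 °C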
ABCG2 block = blocks JC-1 efflux by human ABCG2 transporter | IgMXP3 cells, flow cytometry | inhibition, % at 6.6 µM | 0.1% of 190,000 active | AID 1325;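 active = inhibition above 80%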;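 note: 0% = DMSO and 100% = nicardipine control wells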
Target sequence (Q9UNQ0 whole entry, looked up): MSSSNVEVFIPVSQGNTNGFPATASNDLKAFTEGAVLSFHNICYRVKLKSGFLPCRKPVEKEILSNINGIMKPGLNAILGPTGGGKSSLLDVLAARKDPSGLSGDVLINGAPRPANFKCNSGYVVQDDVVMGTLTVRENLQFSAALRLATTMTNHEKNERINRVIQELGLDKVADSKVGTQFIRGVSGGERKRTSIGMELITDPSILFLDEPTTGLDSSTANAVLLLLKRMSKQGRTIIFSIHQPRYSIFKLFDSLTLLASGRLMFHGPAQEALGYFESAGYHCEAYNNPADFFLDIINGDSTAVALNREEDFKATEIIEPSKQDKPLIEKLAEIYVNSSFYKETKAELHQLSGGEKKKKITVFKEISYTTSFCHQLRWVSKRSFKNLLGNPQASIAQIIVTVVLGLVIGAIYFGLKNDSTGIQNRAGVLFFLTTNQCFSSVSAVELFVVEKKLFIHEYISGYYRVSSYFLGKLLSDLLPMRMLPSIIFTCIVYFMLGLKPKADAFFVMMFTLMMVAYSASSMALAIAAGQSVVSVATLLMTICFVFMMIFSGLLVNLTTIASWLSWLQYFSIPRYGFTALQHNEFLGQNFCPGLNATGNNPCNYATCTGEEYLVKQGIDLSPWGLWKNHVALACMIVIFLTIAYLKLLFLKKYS
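Test system: IgMXP3 cells (ABCG2) mixed with DDAO far-red-labelled CCRF-Adr cells (ABCB1). Reagent: JC-1 transporter substrate. Compound dosing: single test compound dose, 6.6 µM final. Times: 10 min compound exposure, 25 °C. Detection: flow cytometry of retained JC-1 fluorescence. Read-out basis: efflux inhibition in percent versus controls. Controls: nicardipine and DMSO wells.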
GSH bead fluor = GSH bead compound fluorescence profile. GSH beads flow cytometry, compound fluorescence 488/530 nm; hits give high values. fluorescence (KMESF) at 10 µM. 0.25% of 190,000 active. AID 1776; in the data active = fluorescence above about 89;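 note: glutathione beads carrying GST-tagged Bcl family fusion proteins plus one bare bead set; values are compound well signal with DMSO vehicle wells as background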
PKD1 kinase inh = blocks activity of human protein kinase D1 | PKD1 kinase fluorescence polarization assay | AID 797 | Q15139 | inhibition, % (no concentration beside the values) | 0.056% of 200,000 active
The depositor's hits bear a star; . = no result shown. Cut-off read from the data, not from the text of the source, unless noted: active = inhibition above about 50%; inactive = the rest.

SMILES	ABCB1 inh	Avidin fluor	Lmaj promast	ABCG2 block	GSH bead fluor	PKD1 kinase inh
CC(=NCCCN1CCCCC1)c1c(O)n(Cc2ccccc2)c(=O)[nH]c1=O	0.6	5	16.2	3.4	39	11.7
CCN(CC)c1ccc(CNCCc2ccccc2F)cc1	1.0	9	94.2*	7.7	20	-4.2
Cc1ccc(CNCCc2ccccc2F)cc1	0.5	13	6.5	0.5	4	-4.8
C/C(=N\Nc1ccccc1)c1c(O)n(Cc2ccccc2)c(=O)[nH]c1=O	-0.2	2	18.9	1.1	10	-2.0
O=C1/C(=C\c2ccc(Cl)cc2Cl)N2CCC1CC2	.	7	.	.	.	.
Cc1ccc(C2C(S(C)(=O)=O)=C(O)C(=O)N2c2ccccc2)cc1 (configuration not stated) (tested in a mixture with another compound)	0.3	13	-2.8	2.0	9	-8.6
CCOc1ccccc1-n1c(O)c(C=NCCCN(CC)CC)c(=O)[nH]c1=O	0.4	19	1.8	3.5	23	3.6
CCOC(=O)c1c(NS(=O)(=O)c2ccccc2)n(CCCOC)c2nc3ccccc3nc12	0.2	3	96.0*	2.3	6	-9.8
Cc1c(C(=O)Nc2ccccc2)cc(-c2ccccc2)n1CCCN1CCOCC1	.	6	.	.	.	.
O=C(COc1ccc2ccccc2c1)N1CCN(Cc2c[nH]c3ccccc23)CC1	0.2	9	5.5	1.7	33	2.6
C/C(=N\N1CCCCC1c1cccnc1)c1c(O)n(C2CCCCC2)c(=S)[nH]c1=O (configuration not stated)	6.2	16	44.5	2.9	14	-11.1
O=C(CCn1c(=O)oc2ccccc21)N1CCC2(CC1)OCCO2	0.8	9	-2.1	6.7	15	-7.8
COc1ccc(Cn2c(N)c(C(=O)NCc3ccco3)c3nc4ccccc4nc32)cc1OC	0.2	8	59.3*	-1.6	36	8.4
O=C1NC(=O)C(CCc2ccncc2)(Cc2cccc(Cl)c2Cl)C(=O)N1c1ccc(Br)cc1 (configuration not stated)	-0.5	6	91.9*	-3.7	15	7.0
CC(C)OC(=O)c1c(N)n(Cc2ccco2)c2nc3ccccc3nc12	-0.2	20	56.3*	-1.3	16	2.7
CCOC(=O)c1c(N)n(CCCOC(=O)c2ccco2)c2nc3ccccc3nc12	0.7	5	82.2*	24.8	29	-2.8
CCC(C)n1c(C)cc(C(N)=O)c1C (configuration not stated)	1.0	13	-0.8	4.2	12	3.8
N#Cc1c(/N=C/c2c(O)n(Cc3ccco3)c(=O)[nH]c2=O)sc2c1CCCC2	-0.5	5	-4.5	-0.9	19	-2.8
COc1ccc(C2NCc3ccc4c(c3-n3cccc32)OCO4)cc1O (configuration not stated)	1.5	11	74.2*	4.8	26	8.3
Cc1ncc(CN2CCCC(C(=O)c3sccc3C)C2)s1 (configuration not stated)	0.4	9	52.0*	0.5	16	-3.1
NC1=Nc2ccccc2Oc2ccccc21	0.0	6	9.2	0.0	19	1.8
COCCOC(=O)c1c(N)n(Cc2ccco2)c2nc3ccccc3nc12	.	.	21.3	.	.	-7.8
CN(C(=O)Oc1ccc(C(=O)c2ccc(Cl)cc2)cc1)c1ccccc1	.	15	55.5*	3.7	9	-10.0
COCCOC(=O)c1c(N)n(Cc2ccc(OC)cc2)c2nc3ccccc3nc12	0.5	36	88.7*	2.2	70	1.6
O=C(NC(=O)N1CCC2(CC1)OCCO2)c1ccc(Cl)cc1	-0.6	4	-9.5	-0.5	22	-4.5
SMILES	ABCB1 inh	Avidin fluor	Lmaj promast	ABCG2 block	GSH bead fluor	PKD1 kinase inh
O=C1/C(=C/c2cc3c(cc2Cl)OCO3)N2CCC1CC2	0.5	13	92.0*	20.4	11	1.3
CC(Cc1ccccc1)NCc1ccccc1O (configuration not stated)	0.2	7	30.4	2.2	16	-4.4
N#CCP(=S)(c1ccccc1)c1ccccc1	0.1	3	5.6	0.5	5	-2.9
O=C1/C(=C\c2ccc(Cl)c(Cl)c2)N2CCC1CC2	.	4	.	.	.	.
Cc1cc([N+](=O)[O-])c(Cl)cc1NC(=O)C(C)C	1.1	8	58.1*	39.5	10	-6.9
O=C1NC(=O)C2(Cc3ccccc3N3CCCC32)C(=O)N1 (configuration not stated)	-0.6	8	-2.7	-6.0	32	-7.6
CCn1c(O)c(C=NCCc2c[nH]c3ccccc23)c(=O)[nH]c1=O	-0.1	12	-7.6	14.4	42	2.4
Cc1ccc(S(=O)(=O)N(C)CCCC(=O)N2CCN(c3ccccn3)CC2)cc1	0.7	8	89.6*	1.2	40	-4.3
CCCCCn1c(=O)c(C(=O)Nc2ccccc2S(N)(=O)=O)c(O)c2ccccc21	1.0	22	95.5*	0.7	12	0.7
CC(C)(C)N1C(=O)NC(=O)/C(=C\c2ccc3c(c2)CCN3CCCCl)C1=O	.	8	.	.	.	.
O=C1NC(=O)C2(Cc3ccccc3N3CCCC32)C(=O)N1c1ccccc1 (configuration not stated)	1.2	54*	-7.2	18.8	23	-9.7
O=C(c1ccccc1)c1cn(CC(=O)N2CCCc3ccccc32)c2ccccc12	3.8	1	94.8*	7.9	58	3.9
CC(N)Cc1ccccc1Sc1ccc(O)cc1 (configuration not stated)	0.7	21	87.9*	1.7	8	12.6
CCOc1ccc(Cl)cc1CNCCc1ccc(F)cc1	0.8	9	64.6*	0.8	22	-0.4
CCCCN1C(=O)NC(=O)C2(Cc3c(nc4ccccn4c3=O)N3CCc4ccccc4C32)C1=O (configuration not stated)	5.3	7	88.9*	3.9	24	-11.9
CCOC(=O)c1ccc(N=Cc2c(O)n(-c3ccc(OC)cc3)c(=S)[nH]c2=O)cc1	0.4	21	-2.2	0.5	11	-0.2
Cc1nn(Cc2ccccc2)c(Cl)c1C(=O)NC1CCCc2ccccc21 (configuration not stated)	1.6	6	4.0	10.8	18	-7.7
COCCCNC(=O)c1c(N)n(Cc2ccco2)c2nc3ccccc3nc12	.	4	.	.	.	.
COCCCNC(=O)c1c(NC(=O)c2ccco2)n(Cc2ccccc2)c2nc3ccccc3nc12	1.5	9	96.8*	5.7	11	-14.3
O=C1/C(=C/c2cc([N+](=O)[O-])ccc2Cl)N2CCC1CC2	1.1	6	73.6*	13.6	18	-1.1
COc1cc2c(cc1OC)CN(c1ccc([N+](=O)[O-])c(C(F)(F)F)c1)CC2	1.7	7	66.0*	51.0	19	-6.0
CCCCn1c(=O)c(C(=O)NCc2ccncc2)c(O)c2ccccc21	0.2	6	88.8*	3.6	11	-1.1
C#CCOCOCC#CCN(CC)CC	0.6	18	-8.4	2.3	24	0.7
